Data: publication PMC10354499 (RSC Advances, 2023)

Assays:
[1] = Selective toxicity, MTT assay in HEK-293 cells; format: cell-based, human; conditions: human, HEK-293 cells
Method in brief: (§1)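 HEK-293 cells were grown in DMEM with 10% FBS, 1% penicillin–streptomycin, 1% L-glutamine and 2.5% HEPES. Cells were seeded at 15 000 cells/well, held 24 h (37 °C, 5% CO2), then exposed to test compound for 24 h. MTT (5 mg mL−1 in PBS) plus medium was added for 4 h, then aspirated, and formazan was dissolved in DMSO. Absorbance was read at 570/690 nm; percentage viability by formula, triplicate.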

[2] = test system: CT-DNA relative to BSA; experiment: Relative stability constant ln; conditions: natural logarithm of ratio of CT-DNA to BSA binding constants
Method in brief: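 KDNA: CT-DNA (0–8 μM) was titrated against 20 μM test compound in PBS with ~2% (v/v) DMSO final. Mixtures were incubated 10 min and read by UV-vis, with DNA absorbance cancelled in the reference. KDNA was the slope/intercept ratio of [DNA]/(εa−εf) vs [DNA] (Wolfe–Shimer). KBSA: 0–10 μM compound was added to 6 μM BSA in PBS pH 7.2, 10 min at 25 °C, A280 read, Benesi–Hildebrand fit.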

[3] = test system: HEK-293 cells; experiment: Selective toxicity, MTT assay in HEK-293 cells; format: cell-based, human; conditions: at respective MCF-7 IC50 concentration, 24 hours, MTT
Method in brief: as §1

[4] = test system: MCF-7 cells; conditions: read-out: IC50 (MCF-7); known breast cancer antineoplastic drug; cited from earlier work

| SMILES | viability at 24 h [1] | ln(KDNA/KBSA) [2] | cell viability (HEK-293) [3] | IC50 [4] |
| --- | --- | --- | --- | --- |
| CC1(C)CC(=O)C2=C(C1)Oc1ncnc(Nc3ccccc3)c1C2c1ccccc1F (centres unmarked) [Compound 3a, 5-(2-Fluorophenyl)-8,8-dimethyl-4-(phenylamino)-5,7,8,9-tetrahydro-6H-chromeno[2,3-d]pyrimidin-6-one] | 96.6% | lowest |  |  |
| CC1(C)CC(=O)C2=C(C1)Oc1ncnc(Nc3cccc(-[c-]4cccc4)c3)c1C2c1ccccc1F.[Fe+2].c1cc[cH-]c1 (centres unmarked) [Compound 3j, 4-((3-Ferrocenylphenyl)amino)-5-(2-fluorophenyl)-8,8-dimethyl-5,7,8,9-tetrahydro-6H-chromeno[2,3-d]pyrimidin-6-one] |  | highest | 107.43% |  |
| CC[C@]1(O)C[C@@H]2CN(CCc3c([nH]c4ccccc34)[C@@](C(=O)OC)(c3cc4c(cc3OC)N(C)[C@H]3[C@@](O)(C(=O)OC)[C@H](OC(C)=O)[C@]5(CC)C=CCN6CC[C@]43[C@@H]65)C2)C1 [Vinoblastine, vinblastine] |  |  |  | 10.2 ± 0.39 µM |
